Active and inactive are the calls of the source. No cut-off for these calls is given here.
Tests used:
[1] = Displacement of [3H]di-o-tolylguanidine from sigma 2 receptor in rat brain homogenates after 120 mins by liquid scintillation counting; assay type: tissue-based
[2] = organism: Rattus norvegicus; experiment: Selectivity ratio of Ki for sigma 2 receptor in rat brain homogenates to Ki for sigma 1 receptor in rat brain homogenates; assay type: tissue-based
[3] = system: Mus musculus; experiment: Anticonvulsant activity in Swiss Webster mouse assessed as reversal of cocaine-induced loss of righting reflexes at 30 mg/kg, ip administered 15 mins before cocaine challenge measured after 30 mins; assay type: functional, organism-based; design: dose 30 mg/kg
Procedure, shortened: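 Male Swiss Webster mice, n = 10/group, given test compound ip (0, 1, 10 or 30 mg/kg) 15 min before a convulsive dose of cocaine (70 mg/kg ip). Animals observed for convulsions for 30 min after cocaine injection. Groups compared by Fisher's exact test.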

[4] = molecular target: Kappa-type opioid receptor (Homo sapiens, UniProt P41145); experiment: Displacement of [3H]U69,593 from human kappa opioid receptor expressed in CHO cells after 120 mins by liquid scintillation counting; assay type: cell-based
Procedure, shortened: (§1)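 Membranes from CHO cells stably expressing human μ, δ or κ opioid receptor. Radioligands: μ 1.3 nM [3H]DAMGO, δ 1.2 nM [3H]DPDPE, κ 1.7 nM [3H]U69,593; nonspecific with 1 μM of the matching unlabelled ligand.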

[5] = system: Mus musculus; experiment: Anticonvulsant activity in ip dosed Swiss Webster mouse assessed as reversal of cocaine-induced loss of righting reflexes administered 15 mins before cocaine challenge measured after 30 mins; assay type: functional, organism-based
Procedure, shortened: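 Male Swiss Webster mice, n = 10 per group, given test compound ip (0–30 mg/kg range across doses including vehicle 0) 15 min before convulsive cocaine 70 mg/kg ip. Animals watched 30 min after cocaine for occurrence of convulsions; groups compared by Fisher's exact test.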

[6] = molecular target: Mu-type opioid receptor (Homo sapiens, UniProt P35372); experiment: Displacement of [3H]DAMGO from human mu opioid receptor expressed in CHO cells after 120 mins by liquid scintillation counting; assay type: cell-based; procedure, shortened: as §1
Sequence of Mu-type opioid receptor (P35372 whole entry): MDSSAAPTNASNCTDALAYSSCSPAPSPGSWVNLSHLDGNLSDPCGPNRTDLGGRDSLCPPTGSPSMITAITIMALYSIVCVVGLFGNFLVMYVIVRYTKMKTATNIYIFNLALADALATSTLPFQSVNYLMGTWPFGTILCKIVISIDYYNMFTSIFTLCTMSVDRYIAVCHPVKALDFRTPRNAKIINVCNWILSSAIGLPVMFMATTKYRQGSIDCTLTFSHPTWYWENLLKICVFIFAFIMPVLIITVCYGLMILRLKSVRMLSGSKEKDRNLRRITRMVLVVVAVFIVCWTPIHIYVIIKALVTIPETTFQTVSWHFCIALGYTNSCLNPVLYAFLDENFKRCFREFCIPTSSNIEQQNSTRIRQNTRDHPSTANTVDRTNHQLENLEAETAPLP

Sequence of Kappa-type opioid receptor (P41145 whole entry): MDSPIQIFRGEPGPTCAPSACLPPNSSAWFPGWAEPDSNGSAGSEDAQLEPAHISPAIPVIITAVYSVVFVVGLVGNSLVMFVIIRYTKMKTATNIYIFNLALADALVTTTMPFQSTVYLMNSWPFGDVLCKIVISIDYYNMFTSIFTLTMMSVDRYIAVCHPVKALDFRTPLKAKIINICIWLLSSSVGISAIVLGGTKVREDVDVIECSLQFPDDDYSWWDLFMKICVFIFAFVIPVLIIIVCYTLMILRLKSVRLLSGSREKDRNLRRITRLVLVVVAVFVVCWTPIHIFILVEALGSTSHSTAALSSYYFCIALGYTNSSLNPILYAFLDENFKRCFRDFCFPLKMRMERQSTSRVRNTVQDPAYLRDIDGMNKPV

Row | SMILES | Ki [1] [nM] | Ratio Ki [2] | Activity [3] | Ki [4] [nM] | Activity [5] | Ki [6] [nM]
1 | CN(C)[C@H]1CCCC[C@@H]1OCCCc1ccccc1 (relative stereo) | 3800 | 65 |  |  |  | 
2 | CN(CCc1ccccc1)[C@H]1CCCC[C@@H]1O (relative stereo) | 220 | 2 | Active |  |  | 
3 | c1ccc(CCN2CCCCC2)cc1 [1-PHENETHYLPIPERIDINE] | 140 | 5 |  |  |  | 
4 | CN(CCc1ccccc1)[C@H]1CCCC[C@@H]1OCCCc1ccccc1 (relative stereo) | 570 | 7 |  | 21000 |  | 
5 | CN(CCCc1ccccc1)[C@H]1CCCC[C@@H]1OCCCc1ccccc1 (racemic) | > 10000 |  |  |  |  | 
6 | CN(CCCc1ccccc1)[C@H]1CCCC[C@@H]1O (relative stereo) | 6.7 | 0.4 |  |  | Dose-dependent effect | > 10000
7 | CN(C)[C@H]1CCCC[C@@H]1OC/C=C/c1ccccc1 (relative stereo) | 1100 | 240 |  |  |  | 
